Assay results as given in ChEMBL document CHEMBL3259728, “Design, synthesis and biological evaluation of some novel substituted quinazolines as antitumor agents” (2014).

Experiments:
Assay type in all cases: functional
[1] = tested on: SK-OV-3; experiment: Growth inhibition of human SKOV3 cells assessed as cell growth at 10^-4 M after 48 hrs by SRB assay; settings: SK-OV-3, 48 h, read-out: Activity
[2] = tested on: HCC 2998; experiment: Cytotoxicity against human HCC2998 cells after 48 hrs by SRB assay; settings: HCC 2998, 48 h
Outline: (§1)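 NCI 60-cell-line panel of human tumour lines from nine cancer types. Continuous 48 h exposure at five 10-fold dilutions from 10^-4 to 10^-8 M, with 5-FU as positive control. SRB protein stain read spectrophotometrically at time zero, untreated control and each concentration. GI50, TGI and LC50 were derived from the [(Ti−Tz)/(C−Tz)]×100 growth relations, and out-of-range values are given as > or < the tested limits.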

[3] = tested on: NCI-H322M; experiment: Growth inhibition of human NCI-H322M cells assessed as cell growth at 10^-5 M after 48 hrs by SRB assay; settings: read-out: Activity
[4] = tested on: Malme-3M; experiment: Growth inhibition of human MALME-3M cells assessed as cell growth at 10^-7 M after 48 hrs by SRB assay; settings: read-out: Activity
[5] = tested on: SK-MEL-28; experiment: Growth inhibition of human SK-MEL-28 cells assessed as cell growth at 10^-5 M after 48 hrs by SRB assay; settings: SK-MEL-28, 48 h, read-out: Activity
[6] = tested on: SK-MEL-28; experiment: Growth inhibition of human SK-MEL-28 cells assessed as cell growth at 10^-4 M after 48 hrs by SRB assay; settings: SK-MEL-28, 48 h, read-out: Activity
[7] = tested on: MCF7; experiment: Growth inhibition of human MCF7 cells assessed as cell growth at 10^-6 M after 48 hrs by SRB assay; settings: MCF7, 48 h, read-out: Activity
[8] = tested on: MDA-MB-231; experiment: Growth inhibition of human MDA-MB-231 cells assessed as cell growth at 10^-4 M after 48 hrs by SRB assay; settings: MDA-MB-231, 48 h, read-out: Activity
[9] = tested on: IGROV-1; experiment: Growth inhibition of human IGROV1 cells assessed as cell growth at 10^-5 M after 48 hrs by SRB assay; settings: IGROV-1, 48 h, read-out: Activity
[10] = tested on: SF-539; experiment: Cytotoxicity against human SF539 cells after 48 hrs by SRB assay; settings: SF-539, 48 h; outline: as §1
[11] = tested on: SNB-75; experiment: Growth inhibition of human SNB75 cells assessed as cell growth at 10^-5 M after 48 hrs by SRB assay; settings: SNB-75, 48 h, read-out: Activity
[12] = tested on: SR; experiment: Cytotoxicity against human SR cells after 48 hrs by SRB assay; outline: as §1
[13] = Growth inhibition of human MOLT4 cells assessed as cell growth at 10^-4 M after 48 hrs by SRB assay; settings: MOLT-4, 48 h, read-out: Activity
[14] = tested on: MDA-MB-468; experiment: Growth inhibition of human MDA-MB-468 cells assessed as cell growth at 10^-8 M after 48 hrs by SRB assay; settings: MDA-MB-468, 48 h, read-out: Activity
[15] = Growth inhibition of human OVCAR5 cells assessed as cell growth at 10^-4 M after 48 hrs by SRB assay; settings: OVCAR-5, 48 h, read-out: Activity
[16] = tested on: T47D; experiment: Cytotoxicity against human T47D cells after 48 hrs by SRB assay
Outline: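 NCI 60-cell-line panel, 48 h continuous exposure to five 10-fold dilutions from 10^-4 to 10^-8 M. SRB protein staining was read spectrophotometrically, with time-zero, untreated-control and treated absorbances. GI50, TGI and LC50 were derived from the percentage-growth formulas. Values outside the tested range are expressed as more or less than the maximum or minimum concentration.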

[17] = tested on: IGROV-1; experiment: Cytotoxicity against human IGROV1 cells after 48 hrs by SRB assay; settings: IGROV-1, 48 h; outline: as §1
[18] = read-out: LC50 (the source's name)
[19] = read-out: pLC50 (the source's name) (converted)

`Cc1ccc(-c2nc3ccc(Cl)cc3c(=O)n2/N=C/c2ccccc2)cc1` gave a growth at 100 µM [1] of -37%, a GI50 ([2]; read-out: GI50) greater than 100 µM and a CC50 [2, 18] greater than 100 µM. For the same molecule, the TGI ([2]; read-out: TGI) was greater than 100 µM, the GI50 ([2]; read-out: pGI50 (converted)) was greater than 100 µM and the CC50 [2, 19] was greater than 100 µM. It also gave a TGI ([2]; read-out: pTGI) greater than 100 µM, a growth at 10 µM [3] of 52% and a growth at 0.1 µM [4] of 76%. It also gave a growth at 10 µM [5] of 60%, a growth at 100 µM [6] of 27% and a growth at 1 µM [7] of 86%. It also gave a growth at 100 µM [8] of 16%, a growth at 10 µM [9] of 34% and a GI50 ([10]; read-out: GI50) greater than 100 µM. The CC50 [10, 18] was greater than 100 µM, the TGI ([10]; read-out: TGI) was greater than 100 µM and the GI50 ([10]; read-out: pGI50 (converted)) was greater than 100 µM. The CC50 [10, 19] was greater than 100 µM, the TGI ([10]; read-out: pTGI) was greater than 100 µM and the growth at 10 µM [11] was 31%. It also gave a GI50 ([12]; read-out: GI50) greater than 100 µM, a CC50 [12, 18] greater than 100 µM and a TGI ([12]; read-out: TGI) greater than 100 µM. The GI50 ([12]; read-out: pGI50 (converted)) was greater than 100 µM, the CC50 [12, 19] was greater than 100 µM and the TGI ([12]; read-out: pTGI) was greater than 100 µM. For the same molecule, the growth at 100 µM [13] was 56%, the growth at 0.01 µM [14] was 91% and the growth at 100 µM [15] was 61%. For the same molecule, the GI50 ([16]; read-out: GI50) was 3.82 µM, the CC50 [16, 18] was greater than 100 µM and the TGI ([16]; read-out: TGI) was greater than 100 µM. It also gave a GI50 ([16]; read-out: pGI50 (converted)) of 3.8 µM, a CC50 [16, 19] greater than 100 µM and a TGI ([16]; read-out: pTGI) greater than 100 µM. The GI50 ([17]; read-out: GI50) was 3.69 µM, the CC50 [17, 18] was greater than 100 µM and the TGI ([17]; read-out: TGI) was greater than 100 µM. The GI50 ([17]; read-out: pGI50 (converted)) was 3.72 µM, the CC50 [17, 19] was greater than 100 µM and the TGI ([17]; read-out: pTGI) was greater than 100 µM.
